MT stabilizer: microtubule stabilizers in HeLa cells, primary screen, imaging, high-content imaging. HeLa tubulin immunostaining HCS, 24 h; share of cells brighter than vehicle mean+2SD. % tubulin-high responders, % at 10 µM. 0.83% of 200,000 active. AID 2205, 2009;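 active = plate Z-score above 3 for both tubulin-high and condensed-nucleus cell shares, with cell loss under 80%, at 10 µM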;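 also: anti alpha tubulin signal scored within the nucleus-defined area of each cell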
Arbovirus anti: antivirals against arbovirus infection, primary screen, cell-based, full library, 10K replicate subset | arbovirus infection cell-based antiviral screen | inhibition, % at 10 µM | 0.37% of 200,000 active | AID 1251, 2008; in the data active = inhibition above about 30%
Autophagy mod: autophagy modulators in MEF cells, primary screen, imaging, high-content, MEF GFP-LC3 | calls only at 10 µM (by protocol) | 0.98% of 190,000 active | AID 463193, 2010 | MEF GFP-LC3 puncta imaging; test concentration mostly 10 µM;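 active = percentage of spot-positive cells more than 3 SD above its plate mean, without a fluorescence outlier flag or 80% toxicity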
bCat nuc transl: modulators of beta-catenin nuclear translocation, primary screen, imaging, HeLa cells, immunofluorescence, high-content | nuclear translocation activity, % at 5 µM | 0.3% of 190,000 active | AID 1665, 2009;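 active = nuclear translocation activity above 50% at 5 µM, with a well cell count of 50 or more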;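 also: per-cell ratio of nuclear to cytoplasmic median beta-catenin stain intensity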
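assay system = human HeLa cells, endogenous beta-catenin | times = compound treatment 24 h, 37°C, 5% CO2 | detection = Anti-beta-catenin immunofluorescence on PFA-fixed, Triton-permeabilized cells, DAPI nuclei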
ABCG2 block: ABCG2 efflux pump inhibitors, primary screen, multiplex with ABCB1, IgMXP3 cells, flow cytometry | AID 1325, 2008 | 0.1% of 190,000 active | JC-1 efflux | inhibition, % at 6.6 µM;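 active = inhibition above 80%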
Target sequence (Q9UNQ0 whole entry, looked up): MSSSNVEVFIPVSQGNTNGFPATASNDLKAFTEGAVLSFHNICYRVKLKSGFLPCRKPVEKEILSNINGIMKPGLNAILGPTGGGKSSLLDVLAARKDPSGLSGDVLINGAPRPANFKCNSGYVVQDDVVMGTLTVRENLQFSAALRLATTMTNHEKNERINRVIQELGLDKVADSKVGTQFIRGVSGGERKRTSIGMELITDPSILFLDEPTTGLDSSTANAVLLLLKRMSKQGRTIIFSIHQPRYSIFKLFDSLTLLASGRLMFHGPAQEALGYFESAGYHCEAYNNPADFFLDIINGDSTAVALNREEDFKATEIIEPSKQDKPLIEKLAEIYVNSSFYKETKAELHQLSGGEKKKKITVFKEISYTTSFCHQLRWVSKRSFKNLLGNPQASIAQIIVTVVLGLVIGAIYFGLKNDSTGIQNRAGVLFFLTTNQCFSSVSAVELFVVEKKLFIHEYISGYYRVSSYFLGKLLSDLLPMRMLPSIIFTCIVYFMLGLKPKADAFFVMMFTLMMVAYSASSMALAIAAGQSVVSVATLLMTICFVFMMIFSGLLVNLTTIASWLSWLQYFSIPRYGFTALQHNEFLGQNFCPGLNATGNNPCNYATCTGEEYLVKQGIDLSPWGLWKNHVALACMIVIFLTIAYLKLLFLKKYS
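Times: 10 min at 25 °C | Test system: Two drug-resistant human cell lines, ABCG2 and ABCB1 | Quantity: 3 million cells/mL final, two lines in 1:1 ratio | Signal: Flow cytometry, 530 nm JC-1 signal | Dosing: Compound at 6.6 µM | Controls: Nicardipine and DMSO wells | Reagent: JC-1 as fluorescent efflux pump substrate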
ABCB1 block: ABCB1 efflux pump inhibitors, primary screen, cell-based, multiplex, flow cytometry, ABCG2 counter-screen; AID 1326, 2008; CCRF-Adr cells, JC-1 efflux; inhibition, % at 6.6 µM; 0.067% of 190,000 active; in the data active = inhibition above about 40%;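 also: higher value means more JC-1 retained so stronger ABCB1 efflux block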
A number is an active result; - = inactive; . = no result shown; + = active, no number. Shown are actives, neighbours in structure and some others; about 2.1% of the full set was active somewhere.

SMILES | MT stabilizer | Arbovirus anti | Autophagy mod | bCat nuc transl | ABCG2 block | ABCB1 block
FC(F)(F)c1cccc(NC(=S)N(CCCN2CCCC2)Cc2cccn2Cc2ccc(Cl)cc2)c1 | 76 | - | + | - | - | -
COC(=O)C1=C(C)N(Cc2ccco2)C(=O)N[C@@H]1c1cccc(C(F)(F)F)c1 | - | 31.7 | - | . | - | -
CCN(CC)C(=O)CC(c1cc(OC)c(OC)c(OC)c1)c1c(O)cc(OC)cc1OC (stereo not given) | . | . | . | - | . | .
CCOC(=O)N1CCC(Nc2c(Nc3ccc(F)cc3)c(=O)c2=O)CC1 | - | - | - | - | - | -
COc1ccc(-c2nc(NC(=O)C3CC(=O)N(c4ccc5c(c4)OCCO5)C3)sc2C)cc1 (stereo not given) | 11.2 | - | - | . | - | -
COC(=O)Nc1nc(C)c(C(=O)c2ccccc2)s1 | - | - | - | 56 | - | -
CC(C)OC(=O)c1cc(C(=O)c2cc(Br)ccc2O)coc1=N | - | - | - | - | - | -
Oc1ccccc1-c1nc(NCC2CCCO2)c2ccccc2n1 (stereo not given) | - | - | - | - | - | -
CCCSc1cc(N)cc([N+](=O)[O-])c1 | - | - | - | - | - | -
O=Cc1ccc(OCc2ccccn2)cc1 | - | 34.1 | - | - | - | -
CCc1ccc(CC2S/C(=C(\C#N)C(C)=O)NC2=O)cc1 (stereo not given) | - | 33 | - | - | - | -
CCOC(=O)N1CCN(c2c(NCc3ccc(F)cc3)c(=O)c2=O)CC1 | . | . | . | - | . | .
O=C(Nc1c(-c2ccccc2)nc2ccccn12)c1cccs1 | - | 39 | - | - | - | -
CC1(C)NC(=O)N(CCCOc2ccc(Br)cc2Cl)C1=O | - | - | - | - | - | -
CC1=Nc2cc(C(=O)NCc3ccco3)ccc2Sc2ccc(C)cc21 | - | - | - | 73 | - | -
COc1cc(NC(=O)c2ccco2)ccc1NC(=O)C(C)C | - | - | - | . | - | -
COc1cccc(-c2nc(NCC3CCCO3)c3ccccc3n2)c1O (stereo not given) | - | - | + | - | - | -
CCN(CC)c1nc2cc(OC)ccc2cc1C#N | - | - | - | - | - | -
Cc1ccc(NC(=S)N(CCCN2CCCC2)Cc2cccn2Cc2ccc(Cl)cc2)cc1Cl | - | - | + | - | - | -
O=C(Nc1ccccc1C(=O)O)c1ccc2ccccc2n1 | - | 42 | - | - | - | -
O=C(Nc1nnc(C2CC2)s1)C1CC(=O)N(c2ccc3c(c2)OCCO3)C1 (stereo not given) | - | - | - | - | - | -
Cc1sc(NC(=O)c2sc3nc4c(C)cccc4cc3c2N)c(C#N)c1C | - | - | + | . | - | -
Cc1nc2c3ccccc3n(Cc3ccccc3F)c2s1 | - | - | - | - | - | -
Cc1cccc(/C=N/Nc2cc(N3CCOCC3)nc(N3CCOCC3)n2)c1 | - | - | + | - | - | -
CC(=O)OC[C@H]1O[C@@H](n2ncc(=O)[nH]c2=O)[C@H](OC(C)=O)[C@@H]1OC(C)=O | - | 60.1 | - | . | - | -
SMILES | MT stabilizer | Arbovirus anti | Autophagy mod | bCat nuc transl | ABCG2 block | ABCB1 block
Cn1c(Cl)c(C(=O)Nc2ccc(Cl)cc2)c2ccccc21 | 28 | - | - | - | - | -
O=C(Nc1ccccc1)c1ccc(-c2ccc(Br)cc2)o1 | - | - | - | . | - | -
CCCCS(=O)(=O)Nc1ccc2c(c1)ncn2C1CCCCC1 | - | - | - | - | - | -
CCCc1cc(-c2ccc(O)c(OCC)c2)c(C#N)c(N)n1 | - | - | - | - | - | -
Cc1ccc(-c2cc(-c3ccc4c(c3)OCO4)c(C#N)c(N)n2)o1 | 59 | - | - | - | - | -
N#Cc1ccc(CSc2nnc(-c3ccccc3)n2Cc2ccco2)cc1 | - | - | - | - | - | -
